Results reported in ChEMBL document CHEMBL1122501, “Potential antiatherosclerotic agents. 2. (Aralkylamino)- and (alkylamino) benzoic acid analogues of cetaben” (1983).
Several values for one entry are separate records, joined by “and”; a condition that tells them apart may be missing. Identical values can stand only once.

How the values were obtained:
[1] = system: Rattus norvegicus; assay: In vivo Triglyceride lowering activity at dose as 0.01 % of the diet; assay type: functional
Procedure, shortened: (§1)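 Male CFE or CD-1 Sprague-Dawley rats, 140-150 g; 8 per control group, 4 per test group. Compound mixed into ground chow (w/w) via MeOH-CHCl3 (1:3) solution, solvent evaporated; controls got solvent-treated chow. Fed ad libitum 5 days, food intake monitored, killed fed and bled. Serum sterols and triglycerides by adapted autoanalyzer methods; mean percent of control, Student's t test.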

[2] = system: Rattus norvegicus; assay: In vivo triglyceride lowering activity dosed at 0.10 % of the diet; assay type: functional; procedure, shortened: as §1
[3] = system: Rattus norvegicus; assay: In vivo Sterol lowering activity at dose as 0.01 % of the diet.; assay type: functional; procedure, shortened: as §1
[4] = system: Rattus norvegicus; assay: In vivo Sterol lowering activity at dose as 0.10 % of the diet.; assay type: functional; procedure, shortened: as §1
[5] = system: Rattus norvegicus; assay: In vivo Sterol lowering activity at dose as 0.03 % of the diet.; assay type: functional; procedure, shortened: as §1
[6] = biological target: T1, Sterol O-acyltransferase 1 (Rattus norvegicus) (UniProt O70536); assay: In vitro inhibitory activity against acyl coenzyme A:cholesterol acyltransferase (ACAT); set-up: concentration or dose not given beside the values; details: concentration not given here
T1 sequence (whole entry): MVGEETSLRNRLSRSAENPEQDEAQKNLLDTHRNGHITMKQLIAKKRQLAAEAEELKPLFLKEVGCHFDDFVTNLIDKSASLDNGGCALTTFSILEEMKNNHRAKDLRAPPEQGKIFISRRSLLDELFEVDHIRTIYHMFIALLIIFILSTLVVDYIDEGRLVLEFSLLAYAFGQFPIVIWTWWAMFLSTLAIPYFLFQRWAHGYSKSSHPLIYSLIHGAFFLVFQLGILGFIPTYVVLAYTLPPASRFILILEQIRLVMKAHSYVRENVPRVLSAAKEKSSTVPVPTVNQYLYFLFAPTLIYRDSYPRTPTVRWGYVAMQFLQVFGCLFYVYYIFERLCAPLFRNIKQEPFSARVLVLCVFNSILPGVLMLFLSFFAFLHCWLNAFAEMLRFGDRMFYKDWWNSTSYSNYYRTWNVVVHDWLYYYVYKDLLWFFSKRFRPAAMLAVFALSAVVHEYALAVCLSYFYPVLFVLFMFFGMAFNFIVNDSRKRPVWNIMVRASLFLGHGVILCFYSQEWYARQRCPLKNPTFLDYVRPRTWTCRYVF
Procedure, shortened: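 ACAT enzyme from rat adrenal homogenate in 0.2 M KH2PO4 buffer pH 7.4, 1000g 15 min 5 °C supernatant (microsomal fraction). Supernatant + BSA (50 mg/mL) + compound at final 5.2 μg/mL + buffer preincubated 10 min 37 °C; [14C]oleoyl-CoA (0.4 μCi) added, 30 min 37 °C. Lipids extracted, TLC; cholesteryl ester zone counted. Mean % inhibition vs no-compound control; Student's t test.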

[7] = system: Rattus norvegicus; assay: In vivo triglyceride lowering activity, dosed at 0.03 % of the diet; assay type: functional; procedure, shortened: as §1
[8] = system: Rattus norvegicus; assay: In vivo triglyceride lowering activity, dosed at 0.01 % of the diet.; assay type: functional; procedure, shortened: as §1
[9] = system: Rattus norvegicus; assay: In vivo sterol lowering activity dosed at 0.10 % of the diet; assay type: functional; procedure, shortened: as §1
[10] = system: Rattus norvegicus; assay: In vivo triglyceride lowering activity dosed at 0.05 % of the diet; assay type: functional; procedure, shortened: as §1
[11] = system: Rattus norvegicus; assay: In vivo Sterol lowering activity at dose as 0.05 % of the diet; assay type: functional; procedure, shortened: as §1

Compound	inhibition [6]	serum triglycerides, percent of control [2]	serum sterol, percent of control [3]	serum sterol level, percent of control [5]	serum triglycerides, percent of control [7]	serum sterol, percent of control [9]	further results
O=C(O)c1ccc(NCCCc2cccc(F)c2)cc1	18%	35%	94%	97%	61%		Diet [1]: 53%; Diet [4]: 90%
COc1ccc(/C=C/C(=O)Nc2ccc(C(=O)O)cc2)cc1	20%						
O=C(O)c1ccc(NCCCc2ccc(Cl)cc2)cc1 [listing 1 of 2 here]		50%	94%	94%	54%	72%	Diet [8]: 70%
CCOC(=O)C(C)c1ccc(NCCCc2ccc(Cl)cc2)cc1 (stereo not given)	85%	42%	86%	89%	48%		Diet [1]: 57%; serum sterol, percent of control [4]: 75%
O=C(O)c1ccc(NCCCc2ccc(Cl)cc2)cc1 [listing 2 of 2 here]	18% and 19%						
O=C(O)c1ccc(NCc2ccc(Cl)cc2)cc1	15% and 13%						
COc1ccc(CCC(=O)Nc2ccc(C(=O)O)cc2)cc1	0%						
CCN(CCCc1ccc(Cl)cc1)c1ccc(C(=O)O)cc1	52%	68%					serum sterol, percent of control [4]: 83%
CCOC(=O)c1ccc(NC(=O)/C=C/c2ccc(OC)cc2)cc1	52%						
CCOC(=O)c1ccc(N(CC)CCCc2ccc(Cl)cc2)cc1	48%	67%					serum sterol, percent of control [4]: 86%
CCOC(=O)c1ccc(N(C)CCCc2ccc(Cl)cc2)cc1	53%	49%					serum sterol, percent of control [4]: 99%
CN(CCCc1ccc(Cl)cc1)c1ccc(C(=O)O)cc1	24%	74%					serum sterol, percent of control [4]: 107%
O=C([O-])c1ccc(NCCCc2ccc(Cl)cc2)cc1.[Na+]		52%	94%	92%	60%	84%	Diet [8]: 72%
CCCCCCCCCCCCCCCCCNc1ccc(C(=O)OCC)cc1						111%	
O=[N+]([O-])c1ccc(CCCNc2ccccc2)cc1	46%	49%	90%	88%	61%		Diet [8]: 90%; serum sterol, percent of control [4]: 87%
CC(C(=O)O)c1ccc(NCCCc2ccc(Cl)cc2)cc1 (stereo not given)	14%	33%	94%	96%	63%	62%	Diet [1]: 63%
CCCCCCNc1ccc(C(=O)O)cc1							serum sterol, percent of control [4]: 94%
O=C(O)c1ccc(C(=O)O)c(NCCCc2ccc(Cl)cc2)c1	0%	51%	102%	100%	57%		Diet [8]: 72%; serum sterol, percent of control [4]: 103%
O=C(O)c1ccc(NCCCc2cccc(Br)c2)cc1	18%	60%	92%	91%	67%	80%	Diet [1]: 63%
O=C(O)c1ccc(NCCCc2ccc(Cl)c(Cl)c2)cc1	19%	63%	96%	89%	70%	73%	Diet [8]: 79%
O=C(O)c1ccc(NC/C=C/c2ccc(Cl)cc2)cc1	26%	54%	83%	92%	48%		Diet [8]: 95%; serum sterol, percent of control [4]: 90%
CCOC(=O)c1ccc(NCc2ccc(Cl)cc2)cc1	33%	50%	94%	86%	53%	84%	Diet [8]: 78%

Further lines, with some results ahead:

inhibition [6]	Compound	serum triglycerides, percent of control [2]	serum sterol, percent of control [3]	serum sterol level, percent of control [5]	serum triglycerides, percent of control [7]	serum sterol, percent of control [9]	further results
< 22%	CCCCCCCCCCCCCNc1ccc(C(=O)OCC)cc1	<70%				91%	
14%	O=C(O)c1ccc(NCCCCCCCc2ccccc2)cc1	<71%				91%	Diet [10]: <61%; Diet [11]: 96%
9%	C=C(CCCCCCCCCC)CCCCCNc1ccc(C(=O)OCC)cc1	<56%				<88%	
31%	CCOC(=O)c1ccc(NCCCc2ccc(C)cc2)cc1	68%	127%	103%	54%	122%	Diet [1]: 72%
< 44%	C=CCCCCCCCC/C=C/CCCNc1ccc(C(=O)O)cc1						
< 36%	CCCCCCCCCCCCCCCCCCCNc1ccc(C(=O)O)cc1						
63%	CCOC(=O)c1ccc(NCCCCCCc2cccs2)cc1						
< 47%	CCOC(=O)c1ccc(NCCCCCCCCCC/C=C\c2cccs2)cc1	72%				<82%	
< 46%	CCCCCCCCCC/C=C/CCCNc1ccc(C(=O)O)cc1						
< 59%	CCCCCCCCCCCc1nc(CNc2ccc(C(=O)OCC)cc2)c[nH]1	83%				100%	
42%	CCOC(=O)c1ccc(NCCCc2ccc(Cl)cc2)cc1	52%	90%	89%		76%	
< 57%	CCCCCCCCc1ccc(CCCNc2ccc(C(=O)OCC)cc2)s1	<46%				<83%	
< 60%	CCCCCCCCCCCCCCCCCCNc1ccc(C(=O)O)cc1						
54%	CCOC(=O)c1ccc(NCCCc2ccc(OC)cc2)cc1	60%	97%	90%	59%	86%	Diet [8]: 82%
50%	CCOC(=O)c1ccc(NCCCc2cccc(F)c2)cc1	37%	91%	88%	55%	77%	Diet [1]: 78%
< 53%	CCCCCCCCCCCCCCCCNc1ccc(C(=O)O)cc1						
0%	CCCCCCCCCCCCCCCCNc1ccc(C(=O)OC)cc1	85%				97%	
79%	CCOC(=O)c1ccc(NCCCc2cccc(Cl)c2)cc1	56%	93%	88%	65%	80%	Diet [1]: 65%
< 29%	CCCCCCCCCCCCCNc1ccc(C(=O)O)cc1						
< 21% and 17%	CCCCCCCCCCCCNc1ccc(C(=O)O)cc1						
62%	CCOC(=O)c1ccc(NCCCc2c(Cl)cccc2Cl)cc1	64%					serum sterol, percent of control [4]: 92%
< 40%	CCOC(=O)c1ccc(NCCCCCCCCCCCCc2cccs2)cc1	<46%				103%	
< 62%	CCOC(=O)c1ccc(NCCCCCCCCCC/C=C/c2cccs2)cc1						
